The values that follow come from ChEMBL document CHEMBL4043093, “2-Oxo-3, 4-dihydropyrimido[4, 5-d]pyrimidinyl derivatives as new irreversible pan fibroblast growth factor receptor (FGFR) inhibitors” (Eur J Med Chem, 2017).

Assay [1] addresses 5'-AMP-activated protein kinase catalytic subunit alpha-1 (Homo sapiens) (UniProt Q13131). Put plainly: Inhibition of wild-type human partial length AMPK alpha1 (M1 to E306 residues) expressed in Escherichia coli BL21 assessed as residual activity at 1000 nM after 30 mins by Kinomescan method relative to control.
Assay [2] concerns the target Mitogen-activated protein kinase kinase kinase 5 (Homo sapiens) (UniProt Q99683). Put plainly: Inhibition of wild-type human partial length ASK1 (E648 to S964 residues) expressed in Escherichia coli BL21 assessed as residual activity at 1000 nM after 30 mins by Kinomescan method relative to control.
Assay [3] addresses Bone morphogenetic protein receptor type-1B (Homo sapiens) (UniProt O00238). Put plainly: Inhibition of wild-type human partial length BMPR1B (D178 to L502 residues) expressed in HEK293 cells assessed as residual activity at 1000 nM after 30 mins by Kinomescan method relative to control. It counts as cell-based.
Assay [4] has as its target Calcium/calmodulin-dependent protein kinase type II subunit gamma (Homo sapiens) (UniProt Q13555). Put plainly: Inhibition of wild-type human partial length CAMK2G (R9 to A303 residues) expressed in Escherichia coli BL21 assessed as residual activity at 1000 nM after 30 mins by Kinomescan method relative to control.
The target of assay [5] is Cyclin-dependent kinase 4/cyclin D1 (Homo sapiens) (UniProt P11802+P24385). Put plainly: Inhibition of wild-type human full length CDK4/cyclinD1 (M1 to E303 residues) expressed in HEK293 cells assessed as residual activity at 1000 nM after 30 mins by Kinomescan method relative to control. It counts as cell-based. The procedure, abridged:
(§1)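 Single-point screen at a fixed 1 µM, run within a 456-kinase DiscoveRx KINOMEscan panel. Each kinase's read-out is Percent Control, i.e. signal relative to a control without compound. Hits were scored by a Percent Control < 35 cut-off, and an S(35) selectivity score was calculated across the non-mutant kinases.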

Assay [6] concerns the target Cyclin-dependent kinase 7 (Homo sapiens) (UniProt P50613). Put plainly: Inhibition of wild-type human full length CDK7 (M1 to L344 residues) expressed in HEK293 cells assessed as residual activity at 1000 nM after 30 mins by Kinomescan method relative to control. In kind it is cell-based. The procedure, abridged:
as §1

Assay [7] concerns the target Cyclin-dependent kinase-like 2 (Homo sapiens) (UniProt Q92772). Put plainly: Inhibition of wild-type human partial length CDKL2 (M1 to D327 residues) expressed in Escherichia coli BL21 assessed as residual activity at 1000 nM after 30 mins by Kinomescan method relative to control.
In assay [8] the target is Dual specificity protein kinase CLK4 (Homo sapiens) (UniProt Q9HAZ1). Put plainly: Inhibition of wild-type human partial length CLK4 (R135 to K481 residues) expressed in Escherichia coli BL21 assessed as residual activity at 1000 nM after 30 mins by Kinomescan method relative to control.
Dual specificity protein kinase CLK4 (Homo sapiens), sequence (Q9HAZ1 whole entry, looked up, the tested form may be a part): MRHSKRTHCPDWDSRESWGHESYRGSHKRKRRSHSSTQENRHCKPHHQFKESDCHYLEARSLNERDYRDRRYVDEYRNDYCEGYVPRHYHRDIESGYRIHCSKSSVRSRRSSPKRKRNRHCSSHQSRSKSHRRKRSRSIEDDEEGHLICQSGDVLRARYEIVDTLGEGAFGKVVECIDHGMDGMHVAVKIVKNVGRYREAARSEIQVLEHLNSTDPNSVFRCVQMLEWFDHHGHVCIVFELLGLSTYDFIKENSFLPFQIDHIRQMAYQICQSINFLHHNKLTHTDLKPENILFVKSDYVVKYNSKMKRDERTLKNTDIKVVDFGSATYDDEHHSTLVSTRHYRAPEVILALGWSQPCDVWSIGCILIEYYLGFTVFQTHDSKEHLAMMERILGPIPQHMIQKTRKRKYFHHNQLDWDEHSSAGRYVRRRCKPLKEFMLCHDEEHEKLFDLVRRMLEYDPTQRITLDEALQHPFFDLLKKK
Assay [9] addresses Ephrin type-A receptor 7 (Homo sapiens) (UniProt Q15375). Put plainly: Inhibition of wild-type human partial length EPHA7 (Y608 to S912 residues) expressed in Escherichia coli BL21 assessed as residual activity at 1000 nM after 30 mins by Kinomescan method relative to control.
Assay [10] deals with Ephrin type-A receptor 8 (Homo sapiens) (UniProt P29322). Put plainly: Inhibition of wild-type human partial length EPHA8 (Q608 to C920 residues) expressed in Escherichia coli BL21 assessed as residual activity at 1000 nM after 30 mins by Kinomescan method relative to control.
Assay [11] deals with Receptor tyrosine-protein kinase erbB-2 (Homo sapiens) (UniProt P04626). Put plainly: Inhibition of wild-type human partial length ERBB2 (K646 to V1225 residues) expressed in HEK293 cells assessed as residual activity at 1000 nM after 30 mins by Kinomescan method relative to control. In kind it is cell-based.
Assay [12] concerns the target Beta-adrenergic receptor kinase 1 (Homo sapiens) (UniProt P25098). Put plainly: Inhibition of wild-type human full length GRK2 (M1 to L689 residues) expressed in HEK293 cells assessed as residual activity at 1000 nM after 30 mins by Kinomescan method relative to control. It counts as cell-based. The method in brief:
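Single-concentration screen at 1 µM across a 456-kinase KINOMEscan panel. The read-out is Percent Control for each kinase.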

The target of assay [13] is Tyrosine-protein kinase Lck (Homo sapiens) (UniProt P06239). Put plainly: Inhibition of wild-type human partial length LCK (R207 to P509 residues) expressed in Escherichia coli BL21 assessed as residual activity at 1000 nM after 30 mins by Kinomescan method relative to control.
Tyrosine-protein kinase Lck (Homo sapiens), sequence (P06239 2-509 limits assumed): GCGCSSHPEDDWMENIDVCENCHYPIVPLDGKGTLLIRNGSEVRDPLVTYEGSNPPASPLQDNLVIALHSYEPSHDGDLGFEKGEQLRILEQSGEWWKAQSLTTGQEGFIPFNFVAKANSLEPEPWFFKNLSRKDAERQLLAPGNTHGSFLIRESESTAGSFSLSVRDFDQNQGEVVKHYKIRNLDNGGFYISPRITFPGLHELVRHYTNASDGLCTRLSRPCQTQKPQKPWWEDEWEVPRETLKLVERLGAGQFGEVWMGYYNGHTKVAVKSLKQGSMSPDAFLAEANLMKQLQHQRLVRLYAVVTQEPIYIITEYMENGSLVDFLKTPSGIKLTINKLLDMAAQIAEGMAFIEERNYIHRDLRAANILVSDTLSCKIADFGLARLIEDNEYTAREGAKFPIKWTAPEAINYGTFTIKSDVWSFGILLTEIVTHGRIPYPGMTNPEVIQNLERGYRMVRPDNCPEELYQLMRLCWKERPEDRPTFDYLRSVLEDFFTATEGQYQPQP
Assay [14] has as its target MAP kinase-activated protein kinase 5 (Homo sapiens) (UniProt Q8IW41). Put plainly: Inhibition of wild-type human partial length MAPKAPK5 (M1 to D322 residues) expressed in HEK293 cells assessed as residual activity at 1000 nM after 30 mins by Kinomescan method relative to control. In kind it is cell-based.
Assay [15] has as its target Mitogen-activated protein kinase 11 (Homo sapiens) (UniProt Q15759). Put plainly: Inhibition of wild-type human full length p38-beta (M1 to Q364 residues) expressed in Escherichia coli BL21 assessed as residual activity at 1000 nM after 30 mins by Kinomescan method relative to control.
Assay [16] addresses Phosphatidylinositol 3-kinase C2 domain-containing subunit gamma (Homo sapiens) (UniProt O75747). Put plainly: Inhibition of wild-type human partial length PIK3C2G (M1 to I1446 residues) expressed in HEK293 cells assessed as residual activity at 1000 nM after 30 mins by Kinomescan method relative to control. In kind it is cell-based.
The target of assay [17] is Serine/threonine-protein kinase pim-2 (Homo sapiens) (UniProt Q9P1W9). Put plainly: Inhibition of wild-type human partial length PIM2 (M1 to E291 residues) expressed in Escherichia coli BL21 assessed as residual activity at 1000 nM after 30 mins by Kinomescan method relative to control.
Serine/threonine-protein kinase pim-2 (Homo sapiens), sequence (Q9P1W9 whole entry, looked up, the tested form may be a part): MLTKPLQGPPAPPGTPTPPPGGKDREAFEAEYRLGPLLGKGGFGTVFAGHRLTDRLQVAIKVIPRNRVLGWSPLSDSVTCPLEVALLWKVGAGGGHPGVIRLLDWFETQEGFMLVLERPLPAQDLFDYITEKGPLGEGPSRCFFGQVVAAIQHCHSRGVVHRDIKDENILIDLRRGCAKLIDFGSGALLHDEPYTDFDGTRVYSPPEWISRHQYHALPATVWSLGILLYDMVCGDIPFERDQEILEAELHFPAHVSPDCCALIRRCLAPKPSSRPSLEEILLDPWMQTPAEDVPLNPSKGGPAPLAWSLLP
The target of assay [18] is Phosphatidylinositol 5-phosphate 4-kinase type-2 beta (Homo sapiens) (UniProt P78356). Put plainly: Inhibition of wild-type human full length PIP5K2B (M1 to T416 residues) expressed in Escherichia coli BL21 assessed as residual activity at 1000 nM after 30 mins by Kinomescan method relative to control. The procedure, abridged:
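Single-concentration screen at 1 µM against a 456-kinase panel (KINOMEscan). Read-out is Percent Control for each kinase. Across the 403 non-mutant kinases, an S(35) selectivity score was derived as the fraction of kinases with Percent Control < 35.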

For assay [19], the target named is Serine/threonine-protein kinase SIK3 (Homo sapiens) (UniProt Q9Y2K2). Put plainly: Inhibition of wild-type human partial length QSK (A90 to L395 residues) expressed in HEK293 cells assessed as residual activity at 1000 nM after 30 mins by Kinomescan method relative to control. In kind it is cell-based.
For assay [20], the target named is Ribosomal protein S6 kinase alpha-3 (Homo sapiens) (UniProt P51812). Put plainly: Inhibition of wild-type human partial length C-terminal RSK3 kinase domain 2 (V403 to K700 residues) expressed in Escherichia coli BL21 assessed as residual activity at 1000 nM after 30 mins by Kinomescan method relative to control.
Ribosomal protein S6 kinase alpha-3 (Homo sapiens), sequence (P51812 whole entry, the tested form may be a part): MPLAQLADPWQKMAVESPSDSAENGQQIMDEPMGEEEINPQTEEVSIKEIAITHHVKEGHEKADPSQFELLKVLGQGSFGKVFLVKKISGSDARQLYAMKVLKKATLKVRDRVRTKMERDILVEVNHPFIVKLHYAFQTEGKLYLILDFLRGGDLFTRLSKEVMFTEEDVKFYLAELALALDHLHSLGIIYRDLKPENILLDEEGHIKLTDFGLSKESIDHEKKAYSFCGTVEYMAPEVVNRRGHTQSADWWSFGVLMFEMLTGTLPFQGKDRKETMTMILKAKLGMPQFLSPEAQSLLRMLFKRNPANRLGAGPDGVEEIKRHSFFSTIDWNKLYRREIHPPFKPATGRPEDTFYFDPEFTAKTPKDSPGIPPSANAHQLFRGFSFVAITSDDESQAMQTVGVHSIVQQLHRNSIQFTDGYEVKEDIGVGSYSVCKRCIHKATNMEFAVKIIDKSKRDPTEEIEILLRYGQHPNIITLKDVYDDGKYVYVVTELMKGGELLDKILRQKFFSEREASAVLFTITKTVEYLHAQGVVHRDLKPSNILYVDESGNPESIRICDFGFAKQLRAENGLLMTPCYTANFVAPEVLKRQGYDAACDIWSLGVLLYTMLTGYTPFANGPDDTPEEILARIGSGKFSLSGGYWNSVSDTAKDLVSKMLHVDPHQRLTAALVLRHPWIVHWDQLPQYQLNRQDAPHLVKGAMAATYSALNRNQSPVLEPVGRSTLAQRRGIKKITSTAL
The target in assay [21] is Serine/threonine-protein kinase 36 (Homo sapiens) (UniProt Q9NRP7). Put plainly: Inhibition of wild-type human partial length STK36 (M1 to T271 residues) expressed in Escherichia coli BL21 assessed as residual activity at 1000 nM after 30 mins by Kinomescan method relative to control.
Serine/threonine-protein kinase 36 (Homo sapiens), sequence (Q9NRP7 whole entry, the tested form may be a part): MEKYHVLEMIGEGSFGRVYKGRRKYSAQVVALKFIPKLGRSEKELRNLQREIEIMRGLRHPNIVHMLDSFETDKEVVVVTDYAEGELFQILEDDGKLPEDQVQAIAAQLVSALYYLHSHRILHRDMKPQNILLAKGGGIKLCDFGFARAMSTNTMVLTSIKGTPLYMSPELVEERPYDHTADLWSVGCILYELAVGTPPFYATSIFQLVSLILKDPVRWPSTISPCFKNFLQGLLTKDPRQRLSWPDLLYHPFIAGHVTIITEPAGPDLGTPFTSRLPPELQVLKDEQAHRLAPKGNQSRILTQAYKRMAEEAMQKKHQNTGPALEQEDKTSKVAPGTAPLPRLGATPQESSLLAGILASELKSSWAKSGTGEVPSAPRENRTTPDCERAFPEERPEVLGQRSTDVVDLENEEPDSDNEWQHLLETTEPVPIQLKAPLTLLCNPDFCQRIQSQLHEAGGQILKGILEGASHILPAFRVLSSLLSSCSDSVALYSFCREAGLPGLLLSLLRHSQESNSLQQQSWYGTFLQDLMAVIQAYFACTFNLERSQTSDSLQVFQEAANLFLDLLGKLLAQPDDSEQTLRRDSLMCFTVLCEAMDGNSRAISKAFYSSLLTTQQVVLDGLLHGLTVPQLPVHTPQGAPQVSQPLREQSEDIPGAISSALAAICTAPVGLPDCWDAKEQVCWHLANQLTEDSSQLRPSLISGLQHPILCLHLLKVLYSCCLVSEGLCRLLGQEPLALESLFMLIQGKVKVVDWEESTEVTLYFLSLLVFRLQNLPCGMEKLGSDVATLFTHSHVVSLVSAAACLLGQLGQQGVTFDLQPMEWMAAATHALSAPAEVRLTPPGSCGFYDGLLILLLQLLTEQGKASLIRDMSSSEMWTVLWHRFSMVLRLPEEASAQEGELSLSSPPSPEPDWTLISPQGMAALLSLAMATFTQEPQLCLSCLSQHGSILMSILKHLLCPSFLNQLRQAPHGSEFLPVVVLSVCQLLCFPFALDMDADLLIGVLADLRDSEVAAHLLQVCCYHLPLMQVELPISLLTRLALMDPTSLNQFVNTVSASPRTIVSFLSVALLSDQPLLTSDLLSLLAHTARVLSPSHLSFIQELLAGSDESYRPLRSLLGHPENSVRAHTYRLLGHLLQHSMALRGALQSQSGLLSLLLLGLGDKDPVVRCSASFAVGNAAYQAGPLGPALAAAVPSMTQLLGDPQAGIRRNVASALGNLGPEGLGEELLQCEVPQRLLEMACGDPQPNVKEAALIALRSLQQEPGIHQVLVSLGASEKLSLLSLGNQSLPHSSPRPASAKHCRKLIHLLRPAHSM

Bone morphogenetic protein receptor type-1B (Homo sapiens), sequence (O00238 whole entry, the tested form may be a part): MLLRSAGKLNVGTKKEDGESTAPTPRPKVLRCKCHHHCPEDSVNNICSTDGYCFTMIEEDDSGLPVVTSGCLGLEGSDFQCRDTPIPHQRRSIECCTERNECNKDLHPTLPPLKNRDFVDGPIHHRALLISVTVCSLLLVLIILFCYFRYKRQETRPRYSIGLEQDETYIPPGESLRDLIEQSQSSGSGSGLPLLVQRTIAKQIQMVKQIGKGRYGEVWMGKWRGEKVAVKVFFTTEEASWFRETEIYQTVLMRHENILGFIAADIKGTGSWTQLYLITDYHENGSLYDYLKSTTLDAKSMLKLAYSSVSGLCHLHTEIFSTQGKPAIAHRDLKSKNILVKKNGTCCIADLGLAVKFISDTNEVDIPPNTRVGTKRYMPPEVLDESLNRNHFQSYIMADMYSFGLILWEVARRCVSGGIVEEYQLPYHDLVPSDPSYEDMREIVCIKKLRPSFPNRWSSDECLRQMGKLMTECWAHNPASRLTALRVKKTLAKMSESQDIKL
Cyclin-dependent kinase-like 2 (Homo sapiens), sequence (Q92772 whole entry, the tested form may be a part): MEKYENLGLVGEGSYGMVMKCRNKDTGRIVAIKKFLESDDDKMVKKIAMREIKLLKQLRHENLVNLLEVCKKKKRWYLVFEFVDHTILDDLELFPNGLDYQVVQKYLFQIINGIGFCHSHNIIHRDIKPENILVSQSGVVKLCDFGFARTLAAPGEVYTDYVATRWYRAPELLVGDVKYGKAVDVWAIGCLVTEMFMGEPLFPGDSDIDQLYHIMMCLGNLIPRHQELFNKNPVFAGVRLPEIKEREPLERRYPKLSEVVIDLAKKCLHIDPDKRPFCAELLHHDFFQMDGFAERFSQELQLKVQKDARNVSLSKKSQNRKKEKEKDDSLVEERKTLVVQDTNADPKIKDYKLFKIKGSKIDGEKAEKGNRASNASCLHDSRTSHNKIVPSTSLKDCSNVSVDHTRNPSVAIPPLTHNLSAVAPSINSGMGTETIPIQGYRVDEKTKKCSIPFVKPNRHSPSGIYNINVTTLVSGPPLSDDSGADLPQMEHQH
MAP kinase-activated protein kinase 5 (Homo sapiens), sequence (Q8IW41 whole entry, the tested form may be a part): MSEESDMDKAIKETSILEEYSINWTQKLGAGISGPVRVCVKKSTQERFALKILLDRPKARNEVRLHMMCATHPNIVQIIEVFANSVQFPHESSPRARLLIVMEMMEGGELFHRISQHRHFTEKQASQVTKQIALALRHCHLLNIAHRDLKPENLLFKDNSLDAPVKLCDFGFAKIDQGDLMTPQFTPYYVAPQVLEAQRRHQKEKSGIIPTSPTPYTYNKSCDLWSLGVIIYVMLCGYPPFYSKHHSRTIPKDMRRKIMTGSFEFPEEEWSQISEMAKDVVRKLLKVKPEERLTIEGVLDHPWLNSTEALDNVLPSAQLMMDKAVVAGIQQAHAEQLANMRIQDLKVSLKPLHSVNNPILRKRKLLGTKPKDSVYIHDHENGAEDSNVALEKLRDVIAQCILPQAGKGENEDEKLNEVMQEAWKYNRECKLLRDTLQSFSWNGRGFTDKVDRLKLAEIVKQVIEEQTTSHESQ

Regarding `COc1cc(OC)c(Cl)c(N2Cc3cnc(Nc4ccc(F)cc4)nc3N(C3CCN(C(=O)/C=C/CN(C)C)CC3)C2=O)c1Cl`, the Activity came out at 96% in assay [1]; 100% in [2]; 97% in assay [3]; 100% in assay [4]; 100% in [5]; 100% in [6]. The Activity in [7] came to 96%; in assay [8], 93%; in assay [9] it was 99%; in assay [10] it was 100%; in assay [11], 96%; in assay [12], 87%. Moreover, the Activity in assay [13] was found to be 1.5%; in assay [14] it was 100%; in assay [15], 87%; in [16], 95%; in [17], 83%; in assay [18], 100%. Besides, the Activity stood at 100% in assay [19], 88% in [20] and 100% in [21].
